In ChEMBL document CHEMBL1145300, “Design, synthesis, and anti-inflammatory activity both in vitro and in vivo of new betulinic acid analogues having an enone functionality in ring A” (Bioorg Med Chem Lett, 2006):
Calls of active or inactive are those of the source. No cut-off for these calls is given here.

tested on: RAW; assay: Inhibition of nitric oxide production in IFN-gamma stimulated RAW 264.7 cells; assay type: functional, cell-based; conditions: Mus musculus

SMILES | IC50 | Activity
C=C(C)[C@@H]1CC[C@]2(C(N)=O)CC[C@]3(C)C(CC[C@@H]4[C@@]5(C)C=C(C#N)C(=O)C(C)(C)[C@@H]5CC[C@]43C)[C@@H]12 (stereo partly drawn) | 30 nM | 
C=C(CF)[C@@H]1CC[C@]2(C(=O)OC)CC[C@]3(C)C(CC[C@@H]4[C@@]5(C)C=C(C(=O)OC)C(=O)C(C)(C)[C@@H]5CC[C@]43C)[C@@H]12 (stereo partly drawn) | 300 nM | 
C=C(C)[C@@H]1CC[C@]2(C(=O)n3ccnc3C)CC[C@]3(C)C(CC[C@@H]4[C@@]5(C)C=C(C#N)C(=O)C(C)(C)[C@@H]5CC[C@]43C)[C@@H]12 (stereo partly drawn) | 50 nM | 
C=C(C)[C@@H]1CC[C@]2(C(=O)N(C)C)CC[C@]3(C)C(CC[C@@H]4[C@@]5(C)C=C(C#N)C(=O)C(C)(C)[C@@H]5CC[C@]43C)[C@@H]12 (stereo partly drawn) | 30 nM | 
C=C(C)[C@@H]1CC[C@]2(C(=O)n3ccnc3CC)CC[C@]3(C)C(CC[C@@H]4[C@@]5(C)C=C(C#N)C(=O)C(C)(C)[C@@H]5CC[C@]43C)[C@@H]12 (stereo partly drawn) | 30 nM | 
C=C(C)[C@@H]1CC[C@]2(C(=O)OC)CC[C@]3(C)C(CC[C@@H]4[C@@]5(C)C=C(C(=O)O)C(=O)C(C)(C)[C@@H]5CC[C@]43C)[C@@H]12 (stereo partly drawn) | 300 nM | 
C=C(C)[C@@H]1CC[C@]2(C(=O)n3ccnc3)CC[C@]3(C)C(CC[C@@H]4[C@@]5(C)C=C(C#N)C(=O)C(C)(C)[C@@H]5CC[C@]43C)[C@@H]12 (stereo partly drawn) | 30 nM | 
C=C(CF)[C@@H]1CC[C@]2(C(=O)OC)CC[C@]3(C)C(CC[C@@H]4[C@@]5(C)C=C(C(=O)O)C(=O)C(C)(C)[C@@H]5CC[C@]43C)[C@@H]12 (stereo partly drawn) | 300 nM | 
C=C(CO)[C@@H]1CC[C@]2(C(=O)OC)CC[C@]3(C)C(CC[C@@H]4[C@@]5(C)C=C(C(=O)O)C(=O)C(C)(C)[C@@H]5CC[C@]43C)[C@@H]12 (stereo partly drawn) | 900 nM | 
C=C(C)[C@@H]1CC[C@]2(C(=O)OC)CC[C@]3(C)C(CC[C@@H]4[C@@]5(C)C=C(C#N)C(=O)C(C)(C)[C@@H]5CC[C@]43C)[C@@H]12 (stereo partly drawn) | 30 nM | 
C=C(C)[C@@H]1CC[C@]2(C(=O)O)CC[C@]3(C)[C@H](CC[C@@H]4[C@@]5(C)CC[C@H](O)C(C)(C)[C@@H]5CC[C@]43C)[C@@H]12 |  | inactive
C=C(CO)[C@@H]1CC[C@]2(C(=O)OC)CC[C@]3(C)C(CC[C@@H]4[C@@]5(C)C=C(C(=O)OC)C(=O)C(C)(C)[C@@H]5CC[C@]43C)[C@@H]12 (stereo partly drawn) | 1000 nM | 
C=C(C)[C@@H]1CC[C@]2(C(=O)OCC)CC[C@]3(C)C(CC[C@@H]4[C@@]5(C)C=C(C#N)C(=O)C(C)(C)[C@@H]5CC[C@]43C)[C@@H]12 (stereo partly drawn) | 20 nM | 
C=C(C)[C@@H]1CC[C@]2(C(=O)O)CC[C@]3(C)C(CC[C@@H]4[C@@]5(C)C=C(C#N)C(=O)C(C)(C)[C@@H]5CC[C@]43C)[C@@H]12 (stereo partly drawn) | 200 nM | 
C=C(C)[C@@H]1CC[C@]2(C(=O)OC)CC[C@]3(C)C(CC[C@@H]4[C@@]5(C)C=C(C(=O)OC)C(=O)C(C)(C)[C@@H]5CC[C@]43C)[C@@H]12 (stereo partly drawn) | 600 nM | 
C=C(C)[C@@H]1CC[C@]2(C(=O)NC)CC[C@]3(C)C(CC[C@@H]4[C@@]5(C)C=C(C#N)C(=O)C(C)(C)[C@@H]5CC[C@]43C)[C@@H]12 (stereo partly drawn) | 50 nM | 

biological target: T1, Heme oxygenase 1 (Mus musculus) (UniProt P14901); assay: Induction of liver HO1 in CD1 mouse at 2 uM, po after 6 hrs; assay type: organism-based; conditions: not given
T1 sequence (whole entry): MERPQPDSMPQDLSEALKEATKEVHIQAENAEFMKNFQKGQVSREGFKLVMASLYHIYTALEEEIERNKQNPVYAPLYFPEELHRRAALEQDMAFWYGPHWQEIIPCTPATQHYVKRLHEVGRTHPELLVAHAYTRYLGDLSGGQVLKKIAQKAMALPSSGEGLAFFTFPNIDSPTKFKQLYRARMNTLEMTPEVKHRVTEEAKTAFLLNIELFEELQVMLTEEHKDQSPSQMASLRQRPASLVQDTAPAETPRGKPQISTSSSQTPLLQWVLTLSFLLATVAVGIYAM
In short: (§1)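 Male CD-1 mice, 3 per group, were given a single oral gavage of 2 μmole triterpenoid in DMSO. The read-out was heme oxygenase-1 (HO-1) induction in the liver.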

SMILES | Activity
C=C(C)[C@@H]1CC[C@]2(C(=O)n3ccnc3)CC[C@]3(C)C(CC[C@@H]4[C@@]5(C)C=C(C#N)C(=O)C(C)(C)[C@@H]5CC[C@]43C)[C@@H]12 (stereo partly drawn) | Active

tested on: Mus musculus; assay: Antiinflammatory activity in CD1 mouse at 2 uM, po; assay type: functional, organism-based; conditions: not given; in short: as §1

SMILES | Activity
C=C(C)[C@@H]1CC[C@]2(C(=O)n3ccnc3)CC[C@]3(C)C(CC[C@@H]4[C@@]5(C)C=C(C#N)C(=O)C(C)(C)[C@@H]5CC[C@]43C)[C@@H]12 (stereo partly drawn) | Active
